Series [1] concerns the target T1, Diacylglycerol O-acyltransferase 1 (Mus musculus, UniProt Q9Z2A7).
T1 sequence (Q9Z2A7 whole entry): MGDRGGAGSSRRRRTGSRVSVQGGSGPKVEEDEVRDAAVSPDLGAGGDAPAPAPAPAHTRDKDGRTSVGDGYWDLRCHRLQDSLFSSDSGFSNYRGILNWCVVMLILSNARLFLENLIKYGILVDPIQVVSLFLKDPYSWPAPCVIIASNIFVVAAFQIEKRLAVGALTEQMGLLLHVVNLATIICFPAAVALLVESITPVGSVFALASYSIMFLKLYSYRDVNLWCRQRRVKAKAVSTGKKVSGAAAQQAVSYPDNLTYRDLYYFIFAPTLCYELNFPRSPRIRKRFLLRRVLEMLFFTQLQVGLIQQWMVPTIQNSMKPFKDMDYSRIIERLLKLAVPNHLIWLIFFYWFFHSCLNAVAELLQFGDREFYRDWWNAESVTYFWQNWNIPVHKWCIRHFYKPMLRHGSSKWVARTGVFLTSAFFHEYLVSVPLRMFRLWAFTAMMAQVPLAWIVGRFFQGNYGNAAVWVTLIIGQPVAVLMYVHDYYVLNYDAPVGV
Nature of the series: Inhibition of mouse DGAT1.

The target of series [2] is T2, Diacylglycerol O-acyltransferase 1 (Homo sapiens, UniProt O75907).
T2 sequence (O75907 whole entry): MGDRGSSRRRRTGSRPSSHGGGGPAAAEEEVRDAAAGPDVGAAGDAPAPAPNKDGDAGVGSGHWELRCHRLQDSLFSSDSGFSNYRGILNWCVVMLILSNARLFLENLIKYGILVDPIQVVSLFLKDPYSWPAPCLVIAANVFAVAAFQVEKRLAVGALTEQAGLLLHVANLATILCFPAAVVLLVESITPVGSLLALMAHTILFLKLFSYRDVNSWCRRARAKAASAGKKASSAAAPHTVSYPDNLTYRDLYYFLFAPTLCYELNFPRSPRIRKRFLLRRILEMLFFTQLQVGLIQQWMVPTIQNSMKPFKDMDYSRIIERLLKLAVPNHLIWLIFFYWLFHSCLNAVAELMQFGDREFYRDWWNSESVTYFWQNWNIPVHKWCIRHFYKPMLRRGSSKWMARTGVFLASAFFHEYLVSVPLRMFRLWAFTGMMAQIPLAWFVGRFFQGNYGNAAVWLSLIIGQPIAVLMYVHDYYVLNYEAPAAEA
Put plainly: Inhibition of human DGAT1.

Series [3] concerns Mus musculus. Put plainly: Reduction in triglyceride excursion in mouse at 3 mg/kg, po by lipid tolerance test. It is filed as functional. Also noted: scale not given: the % may be the effect or the level left.
Series [4] deals with Canis familiaris. Put plainly: Reduction in triglyceride excursion in dog at 3 mg/kg, po administered 1 hr prior lipid-challenge measured up to 24 hrs by lipid tolerance test. It is filed as functional, organism-based. Also noted: dose 3 mg/kg. Conditions: Canis lupus familiaris. Summed up:
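Dog lipid tolerance test. Oral dose of 3 mg/kg in 0.5% methyl cellulose; lipid challenge 1 h after dosing; triglyceride excursion compared with a vehicle group over time; plasma drug levels sampled from 0 to 24 h.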

Series [5] can be described thus: Lipophilicity, log D of the compound by HPLC analysis. It is filed as physicochemical.
A short description of series [6]: Ratio of drug uptake in ileum to blood of mouse at 3 mg/kg, po at 2 to 25 hrs. Format: ADME, organism-based. Also noted: dose 3 mg/kg, route oral. The method in brief: (§1)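 Mice dosed orally at 3 mg/kg within a repeat lipid tolerance test. Drug levels (μM) measured in blood and in intestinal segments (duodenum, jejunum, ileum) at 2, 5 and 25 h after dosing. Tissue-to-blood ratio taken from the segment and blood concentrations at each time point.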

Series [7] is described as follows: Ratio of drug uptake in jejunum to blood of mouse at 3 mg/kg, po at 2 to 25 hrs. Format: ADME, organism-based. More on the design: dose 3 mg/kg, route oral. Summed up: as §1
Series [8] can be described thus: Ratio of drug uptake in duodenum to blood of mouse at 3 mg/kg, po at 2 to 25 hrs. It is filed as ADME, organism-based. More on the design: dose 3 mg/kg, route oral. Summed up: as §1
Series [9] is described as follows: Biodistribution in mouse ileum at 3 mg/kg, po at 25 hrs. Format: ADME, organism-based. Also noted: dose 3 mg/kg, route oral. The following applies: read-out: Drug uptake. Summed up:
(§2)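 Mice, single oral dose of 3 mg/kg. Drug concentration (μM) determined in blood and in duodenum, jejunum and ileum segments at 2, 5 and 25 h.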

Series [10] can be described thus: Biodistribution in mouse ileum at 3 mg/kg, po at 5 hrs. It is filed as ADME, organism-based. More on the design: dose 3 mg/kg, route oral. The following applies: read-out: Drug uptake. Summed up: as §2
Series [11] can be described thus: Biodistribution in mouse ileum at 3 mg/kg, po at 2 hrs. It is filed as ADME, organism-based. More on the design: dose 3 mg/kg, route oral. The following applies: read-out: Drug uptake. Summed up: as §2
Series [12] is described as follows: Biodistribution in mouse jejunum at 3 mg/kg, po at 25 hrs. Format: ADME, organism-based. Also noted: dose 3 mg/kg, route oral. Conditions: read-out: Drug uptake. Summed up:
as §2

Series [13] is described as follows: Biodistribution in mouse jejunum at 3 mg/kg, po at 5 hrs. Format: ADME, organism-based. Also noted: dose 3 mg/kg, route oral. The following applies: read-out: Drug uptake. The method in brief: as §2
A short description of series [14]: Biodistribution in mouse jejunum at 3 mg/kg, po at 2 hrs. Format: ADME, organism-based. The following applies: read-out: Drug uptake. Also noted: dose 3 mg/kg, route oral. Summed up: as §2
The nature of series [15]: Biodistribution in mouse duodenum at 3 mg/kg, po at 25 hrs. It is filed as ADME, organism-based. More on the design: dose 3 mg/kg, route oral. The following applies: read-out: Drug uptake. The method in brief: as §2
A short description of series [16]: Biodistribution in mouse duodenum at 3 mg/kg, po at 5 hrs. More on the design: dose 3 mg/kg, route oral. Conditions: read-out: Drug uptake. Format: ADME, organism-based. The method in brief: as §2
Series [17] can be described thus: Biodistribution in mouse blood at 3 mg/kg, po at 25 hrs. It is filed as ADME, organism-based. Also noted: dose 3 mg/kg, route oral. The following applies: whole blood, read-out: Drug uptake. Summed up:
as §2

The nature of series [18]: Biodistribution in mouse duodenum at 3 mg/kg, po at 2 hrs. The following applies: read-out: Drug uptake. Format: ADME, organism-based. More on the design: dose 3 mg/kg, route oral. Summed up:
as §2

Series [19] is described as follows: Biodistribution in mouse blood at 3 mg/kg, po at 5 hrs. Format: ADME, organism-based. Also noted: dose 3 mg/kg, route oral. Conditions: whole blood, read-out: Drug uptake. Summed up:
as §2

Series [20] is described as follows: Biodistribution in mouse blood at 3 mg/kg, po at 2 hrs. Format: ADME, organism-based. Also noted: dose 3 mg/kg, route oral. Conditions: whole blood, read-out: Drug uptake. Summed up: as §2

Activity calls are given as the source filed them. The rule behind the calls is not given here.

The IC50 is the concentration that gives 50% inhibition. As a reminder, the logD is lipophilicity at a set pH, counting ionised and neutral species. What is called Kp is the ratio of the level in a tissue or fluid to that in plasma or blood.

In the case of `CS(=O)(=O)c1ccc2nc(-c3ccc(-c4ccc(O[C@H]5CC[C@H](C(=O)O)CC5)nc4)nc3)[nH]c2c1`, the IC50 in series [1] was found to be 727 nM; in series [2], 137 nM.
For the compound `O=C(O)[C@H]1CC[C@@H](Oc2ccc(-c3ccc(-c4nc5cc(F)ccc5[nH]4)cn3)cn2)CC1`, in series [3], the Activity amounted to 72%. In [4], the result was Active.
On to `O=C(O)[C@H]1CC[C@@H](Oc2ccc(-c3ccc(-c4nc5cc(F)c(F)cc5[nH]4)cn3)cn2)CC1`, for which the IC50 was determined as 3.4 nM in series [1] and 1.4 nM in [2]. This compound also gave a logD in [5] of 1.28.
For the compound `O=C(O)[C@H]1CC[C@@H](Oc2ccc(-c3ccc(-c4nc5ccccc5[nH]4)cn3)cn2)CC1`, the Kp in [6], in series [7] and in [8] was greater than 30 each time. Besides, the concentration at 25 h in [9] amounted to 620 nM; in series [12], 3060 nM; in series [15], 1760 nM; in [17], 10 nM. Further, the concentration at 5 h came out at 1720 nM in series [10], 6010 nM in series [13], 8760 nM in [16] and 51 nM in series [19]. Also, the concentration at 2 h in [11] is 3890 nM; in series [14] it was 5510 nM; in series [18] it was 8320 nM; in series [20], 114 nM. Moreover, the Activity in series [3] stood at 95%. Moreover, the concentration for half-maximal inhibition (IC50) in [1] came to 8.1 nM; in series [2], 4 nM.
For the compound `O=C(O)[C@H]1CC[C@H](Oc2ccc(-c3ccc(-c4nc5ccccc5[nH]4)cn3)cn2)CC1`, the figures for the IC50 in series [1] and in series [2] were 12 nM and 5.3 nM, respectively.
Take `COc1ccc2[nH]c(-c3ccc(-c4ccc(O[C@H]5CC[C@@H](C(=O)O)CC5)nc4)nc3)nc2n1`: the IC50 in series [2] came to 11 nM.
In the case of `N#Cc1ccc2nc(-c3ccc(-c4ccc(O[C@H]5CC[C@H](C(=O)O)CC5)nc4)nc3)[nH]c2c1`, the half-maximal inhibitory concentration (IC50) in [1] came out at 96 nM; in series [2] it was 6 nM.
Take `O=C(O)C[C@H]1CC[C@H](c2ccc(-c3ccc(-c4nc5ccc(C(F)(F)F)cc5[nH]4)cn3)cc2)CC1`: the half-inhibitory concentration (IC50) in series [1] came to 2.8 nM; in series [2], 3.5 nM. The same compound registered a pH-dependent lipophilicity (logD) in [5] of 1.97.
`COc1ccc2[nH]c(-c3ccc(-c4ccc(O[C@H]5CC[C@H](C(=O)O)CC5)nc4)nc3)nc2n1` yielded a 50% inhibitory concentration (IC50) in [2] of 14 nM.

These data come from ChEMBL document CHEMBL2407079, “Potent DGAT1 Inhibitors in the Benzimidazole Class with a Pyridyl-oxy-cyclohexanecarboxylic Acid Moiety” (ACS Med Chem Lett, 2013).
